# Tests used:
# [1] = target: Mu-type opioid receptor (Cavia porcellus) (UniProt P97266); assay: Antagonist activity against electrically stimulated guinea pig ileum using morphine (M) as mu opioid receptor agonist; format: functional, tissue-based
# Procedure, shortened: (§1)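 Electrically stimulated guinea pig ileum (morphine, μ; ethylketazocine, κ) or mouse vas deferens (DADLE, δ). The test ligand is incubated with the tissue for 15 min, then the agonist curve is run with 100 nM antagonist present. Read-out is the IC50 ratio: agonist IC50 with antagonist divided by the control IC50 in the same preparation. Three or more replicates.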
# Mu-type opioid receptor [2] = target: Mu-type opioid receptor (Homo sapiens, UniProt P35372); assay: […]; format: functional
# [3] = target: Delta-type opioid receptor (Homo sapiens, UniProt P41143); assay: […]; format: functional
# [4] = target: Kappa-type opioid receptor (Homo sapiens, UniProt P41145); assay: […]; format: functional
# Cavia porcellus [5] = species on record: Cavia porcellus; assay: Compound was tested for agonistic activity on the electrically stimulated guinea pig ileum (GPI) at 1 uM; format: functional
# [6] = target: Kappa-type opioid receptor (Cavia porcellus) (UniProt P41144); assay: Antagonist activity against electrically stimulated guinea pig ileum using ethylketazocine (EK) as kappa opioid receptor agonist; format: functional, tissue-based; procedure, shortened: as §1
# Mus musculus [7] = species on record: Mus musculus; assay: Compound was tested for agonistic activity on the electrically stimulated mouse vas deferens (MVD); format: functional, organism-based
# [8] = target: Delta-type opioid receptor (Mus musculus) (UniProt P32300); assay: Compound was tested for its ability to antagonize the antinociceptive effect of DSLET (delta-2 opioid receptor agonist) in mice; format: functional
# Procedure, shortened: (§2)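 Tail-flick antinociception in ICR mice. Antagonist is given icv at 5 or 10 nmol, timed so its 20 min peak effect falls at the centre of the observation period. Agonists are DPDPE and DSLET icv, and morphine sc. Read-out is the agonist ED50 with antagonist divided by the control ED50, with 95% confidence limits.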
# [9] = target: Kappa-type opioid receptor (Mus musculus, UniProt P33534); assay: […]; format: functional
# Procedure, shortened: (§3)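 Competition binding in ICR mouse brain membranes, using a modified Werling procedure. Radioligands are [3H]naltrindole for δ, [3H]DAMGO for μ and [3H]U69593 for κ. Ki values are derived from the competition curves.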
# [10] = target: T1, Delta-type opioid receptor (Mus musculus, UniProt P32300); assay: […]; format: functional; procedure, shortened: as §3
# Mu-type opioid receptor [11] = target: Mu-type opioid receptor (Mus musculus, UniProt P42866); assay: […]; format: functional; procedure, shortened: as §3
# [12] = target: Kappa-type opioid receptor (Mus musculus) (UniProt P33534); assay: Compound was tested for its ability to antagonize the antinociceptive effect of U-69,594 (kappa opioid receptor agonist) in mice; format: functional
# [13] = target: Opioid receptors; mu & kappa (Homo sapiens) (UniProt P41145+P35372); assay: Antagonist selectivity ratio measured as delta IC50 to that of mu kappa IC50 values.; format: functional
# Procedure, shortened: (§4)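 Derived from the tissue antagonism data. The δ IC50 ratio (DADLE, mouse vas deferens) is divided by the μ (morphine) or κ (ethylketazocine) IC50 ratio from guinea pig ileum, each ratio measured at 100 nM antagonist. An IC50 ratio below unity is set to a minimum of 1 in the calculation.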
# [14] = target: Delta-type opioid receptor (Mus musculus) (UniProt P32300); assay: Compound was tested for its ability to antagonize the antinociceptive effect of DPDPE (delta-1 opioid receptor agonist) in mice; format: functional; procedure, shortened: as §2
# Mus musculus [15] = species on record: Mus musculus; assay: Compound was tested for agonistic activity on the electrically stimulated mouse vas deferens (MVD) at 1 uM; format: functional
# Mus musculus [16] = species on record: Mus musculus; assay: Compound was tested for the antagonist activity on the electrically stimulated mouse vas deferens using DADLE as delta opioid receptor agonist; format: functional; procedure, shortened: as §1
# [17] = target: Opioid receptors; mu & delta (Homo sapiens) (UniProt P41143+P35372); assay: Antagonist selectivity ratio measured as delta IC50 to that of mu receptor IC50 values.; format: functional; procedure, shortened: as §4
# [18] = target: Mu-type opioid receptor (Mus musculus) (UniProt P42866); assay: Compound was tested for its ability to antagonize the antinociceptive effect of morphine (mu opioid receptor agonist) in mice; format: functional; procedure, shortened: as §2
# Cavia porcellus [19] = species on record: Cavia porcellus; assay: Compound was tested for agonistic activity on the electrically stimulated guinea pig ileum (GPI); format: functional, organism-based
# [20] = target: T1, Delta-type opioid receptor; assay: The compound tested for […] against [3H]- NT1 (Opioid receptor delta 1) opioid receptor; procedure, shortened: as §3
# Sequence of Mu-type opioid receptor (Cavia porcellus) (P97266 whole entry): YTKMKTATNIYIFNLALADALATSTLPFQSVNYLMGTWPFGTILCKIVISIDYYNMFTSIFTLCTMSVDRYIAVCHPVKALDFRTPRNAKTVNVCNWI
# Sequence of Kappa-type opioid receptor (Cavia porcellus) (P41144 whole entry): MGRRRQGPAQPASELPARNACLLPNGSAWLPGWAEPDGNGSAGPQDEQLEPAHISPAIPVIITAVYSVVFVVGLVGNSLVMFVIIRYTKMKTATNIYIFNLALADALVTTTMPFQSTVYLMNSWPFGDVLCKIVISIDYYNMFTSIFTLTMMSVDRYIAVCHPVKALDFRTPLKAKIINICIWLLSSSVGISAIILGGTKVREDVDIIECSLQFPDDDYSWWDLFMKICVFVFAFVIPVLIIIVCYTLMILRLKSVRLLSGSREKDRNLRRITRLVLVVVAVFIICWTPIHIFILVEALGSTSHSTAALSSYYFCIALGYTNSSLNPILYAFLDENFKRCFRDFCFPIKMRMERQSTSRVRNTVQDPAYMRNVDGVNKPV
# Sequence of Opioid receptors; mu & delta (Homo sapiens) (P35372 whole entry, looked up): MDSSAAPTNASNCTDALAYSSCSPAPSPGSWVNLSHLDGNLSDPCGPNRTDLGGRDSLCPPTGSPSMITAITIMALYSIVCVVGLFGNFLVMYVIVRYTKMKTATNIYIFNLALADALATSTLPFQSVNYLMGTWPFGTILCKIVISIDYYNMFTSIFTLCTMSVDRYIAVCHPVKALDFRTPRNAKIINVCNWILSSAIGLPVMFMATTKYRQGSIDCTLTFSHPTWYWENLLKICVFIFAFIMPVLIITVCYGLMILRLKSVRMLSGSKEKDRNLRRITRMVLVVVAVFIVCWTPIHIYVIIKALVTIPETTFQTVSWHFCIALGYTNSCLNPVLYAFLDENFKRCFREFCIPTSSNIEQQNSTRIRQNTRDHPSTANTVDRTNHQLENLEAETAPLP
# Sequence of Opioid receptors; mu & delta (Homo sapiens) (P41143 whole entry, looked up): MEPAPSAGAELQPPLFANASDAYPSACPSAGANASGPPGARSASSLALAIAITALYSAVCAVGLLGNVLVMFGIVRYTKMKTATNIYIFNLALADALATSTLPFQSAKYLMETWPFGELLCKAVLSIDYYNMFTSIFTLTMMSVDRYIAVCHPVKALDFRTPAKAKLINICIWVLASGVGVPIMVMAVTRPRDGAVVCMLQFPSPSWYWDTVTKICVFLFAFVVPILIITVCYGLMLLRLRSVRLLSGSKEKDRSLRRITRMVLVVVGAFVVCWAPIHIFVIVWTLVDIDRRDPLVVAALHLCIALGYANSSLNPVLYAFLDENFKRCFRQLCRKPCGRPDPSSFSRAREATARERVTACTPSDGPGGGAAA
# Sequence of Opioid receptors; mu & kappa (Homo sapiens) (P35372 whole entry, looked up): as the sequence (P35372 whole entry, looked up) above
# Sequence of Opioid receptors; mu & kappa (Homo sapiens) (P41145 whole entry, looked up): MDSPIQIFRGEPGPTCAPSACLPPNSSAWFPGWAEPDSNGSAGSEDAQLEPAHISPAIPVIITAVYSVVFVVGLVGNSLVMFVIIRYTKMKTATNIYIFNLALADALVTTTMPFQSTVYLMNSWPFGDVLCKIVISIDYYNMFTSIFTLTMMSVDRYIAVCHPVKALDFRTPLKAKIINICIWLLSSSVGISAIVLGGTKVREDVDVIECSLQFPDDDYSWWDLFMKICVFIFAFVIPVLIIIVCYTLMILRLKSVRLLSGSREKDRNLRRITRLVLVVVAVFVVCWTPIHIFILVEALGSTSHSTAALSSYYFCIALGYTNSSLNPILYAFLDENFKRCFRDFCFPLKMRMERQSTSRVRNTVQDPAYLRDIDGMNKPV
# T1 sequence (P32300 whole entry): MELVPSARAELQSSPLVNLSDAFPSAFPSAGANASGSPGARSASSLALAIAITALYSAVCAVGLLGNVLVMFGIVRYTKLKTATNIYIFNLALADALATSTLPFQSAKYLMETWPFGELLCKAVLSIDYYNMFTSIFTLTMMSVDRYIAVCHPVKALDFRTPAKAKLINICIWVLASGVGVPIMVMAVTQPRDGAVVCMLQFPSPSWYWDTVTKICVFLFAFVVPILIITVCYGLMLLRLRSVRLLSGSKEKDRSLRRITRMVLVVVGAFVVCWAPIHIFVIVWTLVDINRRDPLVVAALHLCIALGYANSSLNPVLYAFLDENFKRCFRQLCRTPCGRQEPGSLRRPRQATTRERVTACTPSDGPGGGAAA
# Sequence of Delta-type opioid receptor (Mus musculus) (P32300 whole entry): as above
# Sequence of Mu-type opioid receptor (Mus musculus, UniProt P42866) (P42866 whole entry): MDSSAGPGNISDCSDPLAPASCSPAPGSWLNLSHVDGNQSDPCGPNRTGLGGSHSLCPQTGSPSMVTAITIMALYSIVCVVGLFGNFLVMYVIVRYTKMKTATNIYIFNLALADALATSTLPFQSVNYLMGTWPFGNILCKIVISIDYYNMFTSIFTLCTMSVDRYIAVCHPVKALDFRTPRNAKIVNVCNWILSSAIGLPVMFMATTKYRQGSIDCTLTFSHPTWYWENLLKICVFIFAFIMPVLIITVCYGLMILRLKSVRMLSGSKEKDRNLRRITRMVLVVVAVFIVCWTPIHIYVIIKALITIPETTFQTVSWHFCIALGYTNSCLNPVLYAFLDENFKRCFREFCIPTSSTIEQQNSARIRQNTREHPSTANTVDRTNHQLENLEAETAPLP
# Sequence of Mu-type opioid receptor (Mus musculus) (P42866 whole entry): as above
# Sequence of Kappa-type opioid receptor (Mus musculus, UniProt P33534) (P33534 whole entry): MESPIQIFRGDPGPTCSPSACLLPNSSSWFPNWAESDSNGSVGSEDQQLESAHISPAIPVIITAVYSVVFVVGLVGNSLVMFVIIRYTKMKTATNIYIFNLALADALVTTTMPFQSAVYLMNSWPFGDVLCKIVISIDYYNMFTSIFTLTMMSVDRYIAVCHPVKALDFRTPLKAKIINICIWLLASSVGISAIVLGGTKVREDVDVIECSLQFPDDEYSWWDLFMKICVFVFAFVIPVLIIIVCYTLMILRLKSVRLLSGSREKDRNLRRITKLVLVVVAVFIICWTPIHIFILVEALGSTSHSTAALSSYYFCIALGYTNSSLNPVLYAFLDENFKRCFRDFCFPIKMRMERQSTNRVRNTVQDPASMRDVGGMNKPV
# Sequence of Kappa-type opioid receptor (Mus musculus) (P33534 whole entry): as above
# Sequence of Delta-type opioid receptor (Homo sapiens, UniProt P41143) (P41143 whole entry): as the sequence (P41143 whole entry, looked up) above
# Sequence of Kappa-type opioid receptor (Homo sapiens, UniProt P41145) (P41145 whole entry): as the sequence (P41145 whole entry, looked up) above
# Sequence of Mu-type opioid receptor (Homo sapiens, UniProt P35372) (P35372 whole entry): as the sequence (P35372 whole entry, looked up) above
Compound,IC50 ratio [1],Ki (Mu-type opioid receptor [2]),Ki [3],Ki [4],Max response (Cavia porcellus [5]),IC50 ratio [6],IC50 (Mus musculus [7]),ED50 ratio [8],Ki [9],Ki [10],Ki (Mu-type opioid receptor [11]),ED50 ratio [12],IC50 ratio [13],ED50 ratio [14],Max response (Mus musculus [15]),IC50 ratio (Mus musculus [16]),IC50 ratio [17],ED50 ratio [18],IC50 (Cavia porcellus [19]),Ki [20]
CN1CC[C@]23c4c5ccc(O)c4O[C@H]2C(=O)C2(Cc4ccccc4C2)C[C@@]3(O)[C@H]1C5 [SPIROINDANYLOXYMORPHONE],1.2,14.3 nM,2.75 nM,> 3000 nM,55%,0.99,23 nM,,,,,,,,,,,,,
COc1cccc2c1CC1(C2)C[C@@]2(O)C3Cc4ccc(O)c5c4C2(CCN3CC2CC2)C(O5)C1=O (stereo not given in full),6.2,,,,-4.5%,2.4,,4.3,> 3000 nM,0.028 nM,0.44 nM,3.4,35,5.6,-18%,85,13.7,2.5,,
COc1ccc2c(c1)CC1(C2)C[C@@]2(O)C3Cc4ccc(O)c5c4C2(CCN3CC2CC2)C(O5)C1=O (stereo not given in full),6.9,,,,-52%,2.8,,,,,,,4.2,,0.6%,11.8,1.7,,,
O=C1[C@@H]2Oc3c(O)ccc4c3[C@@]23CCN(CC2CC2)[C@H](C4)[C@]3(O)CC12Cc1ccccc1C2,,1.53 nM,0.25 nM,> 3000 nM,16%,,,,,,,,,,-8%,130,,,,
O=C1/C(=C/c2ccccc2)C[C@@]2(O)[C@H]3Cc4ccc(O)c5c4[C@@]2(CCN3CC2CC2)[C@H]1O5,,,,,,,,0.91,,,,1.2,,7.2,,,,0.8,,
O=C1C2Oc3c(O)ccc4c3C23CCN(CC2CC2)C(C4)[C@]3(O)CC12Cc1cccc3cccc(c13)C2 (stereo not given in full),0.93,,,,11.2%,0.78,,,,,,,12.6,,17.6%,12.6,12.6,,,
O=C1C2Oc3c(O)ccc4c3C23CCN(CC2CC2)C(C4)[C@]3(O)CC12Cc1ccc3ccccc3c1C2 (stereo not given in full),1,,,,13.9%,1.7,,,,,,,14.7,,14%,25,25,,,
COc1cccc2c1CC1(C2)C[C@@]2(O)C3Cc4ccc(O)c5c4C2(CCN3C)C(O5)C1=O (stereo not given in full),,,,,,,27 nM,,> 3000 nM,5.49 nM,9.24 nM,,,,,,,,148 nM,
O=C1C2Oc3c(O)ccc4c3C23CCN(CC2CC2)C(C4)[C@]3(O)CC12Cc1cc3ccccc3cc1C2 (stereo not given in full),3.4,,,,52%,0.24,,1.5,1030 nM,Non-competitive inhibition,7.81 nM,0.8,48,4.4,4.9%,48,14.1,0.8,,
CN1CCC23c4c5ccc(O)c4OC2C(=O)C2(Cc4cc6ccccc6cc4C2)C[C@@]3(O)C1C5 (stereo not given in full),0.58,,,,13.4%,1.2,,0.9,> 3000 nM,,125 nM,3,1,1.5,57%,1.1,1,2,,31.6 nM
